This note sets out measurements from the EternaBench riboswitch data.

For this data set, the system named is MS2 coat protein. Nature of the data set: apparent Kd, MS2 coat protein; higher = weaker binding; RNA-MaP array; FMN 200 µM where present. The essentials: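 Each design was made on Illumina sequencing-chip clusters by stalled E. coli RNA polymerase and titrated with SNAP-549-labelled MS2 coat protein from 0.7 or 1.5 nM, doubling to 3 µM, in the absence and then the presence of constant ligand. The buffer was 100 mM Tris-HCl pH 7.5, 80 mM KCl, 4 mM MgCl2, BSA, DTT, yeast tRNA and Tween-20. The apparent Kd is the median of filtered per-cluster fits of binding curves, with green signal normalised to red-channel RNA signal and control-cluster median Fmax.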

Setting [1] is: designed as: OFF switch for flavin mononucleotide, no ligand.
Where [2] appears, read: ligand present: flavin mononucleotide, designed as: OFF switch for flavin mononucleotide.
The mark [3] stands for this setting: designed as: ON switch for flavin mononucleotide, no ligand.
The mark [4] stands for this setting: ligand present: flavin mononucleotide, designed as: ON switch for flavin mononucleotide.

Regarding “GUACUGUAGUGAGGAUAUACGAGAACGAUAGUUCGGCGAUCCAUUUAUACAUGAGGAUCACCCAUGUAGAAGGCACUUCAGUAC”, the “apparent Kd” value is, setting by setting: under setting [1], 6.26 nM; under setting [2], 72.5 nM.

For “GGACGUCUCAUUAACAUGAGGAUCACCCAUGUCAAAAGACAUGAGGAUAUGGAUCCUAAUUGGAUCCAGAAGGCAUGGACGUCC”, the “apparent Kd” value is 939 nM under setting [3] and 59.2 nM under setting [4].

For the sequence “AUCAGCUCGUCAGGAUAUACGUCACUGCGUCAGCAGUGUGAUAAGAUCACAUGAGGAUCACCCAUGUAGAAGGGACGAGCUGAU”, the “apparent Kd” value under setting [1] is 8.48 nM and the “apparent Kd” value under setting [2] is 72.3 nM.

“ACGGCCUUACAUGAGGAUCACCCAUGUGAGUAUGGAGUUACACAGGAUAUCCGCGUGGCAGGCAAGGAGAAGGGUGUAUUAGGA”: the “apparent Kd” value was 70 nM under setting [3] and 21.9 nM under setting [4].

“GUGCCUAACUAGAAGGCCCAAUGCAAAGCAUCGGGAGGAUAUGGGUUUAAUAAAUAAACAUGAGGAUCACCCAUGUGGCACAAA”: the “apparent Kd” value under setting [4] was determined as 10.4 nM.

Consider “AUCAGCUCGUCAGGAUAUACGUCACUGCGUCAGCAGUGUGGUAAGAUCACAUGAGGAUCACCCAUGUAGAAGGGUCGAGCUGAU”, for which the “apparent Kd” value under setting [1] came to 17.7 nM and the “apparent Kd” value under setting [2] came out at 349 nM.

As for “AGAUGGCGAGGAUAUACAUGAGGAUCACCCAUGUGAAGAUAAAGAGUGAGGAAGAAAAGUAGAAGGCGCUGUCA”, the “apparent Kd” value under setting [1] is 123 nM and the “apparent Kd” value under setting [2] was 506 nM.

For the sequence “AGUAACAGAGGAUAUACUGUUUUAUGUAUUUAUUAUUUUAAACAUGAGGAUCACCCAUGUAGAAGGCUGAAUGA”, the “apparent Kd” value reads like this: under setting [1], 24.5 nM; under setting [2], 23.3 nM.

Take “UUAUAUAAUGUGAGGAUAUGCUGGUCCUUGGAUCAGCAGAAGGCACAUGAGGAUCACCCAUGUAGUAAAUUUUA”: the “apparent Kd” value is, setting by setting: under setting [1], 19 nM; under setting [2], 24.4 nM.

For the sequence “CUUUUGUGAGGAUAUUAGUAGUAGAUAGUUGGUGGUGUUGCUGAGAAGGCACAUGAGGAUCACCCAUGUACAAC”, the “apparent Kd” value was 344 nM under setting [1] and 335 nM under setting [2].

With “CCUCCAUCAUGAGGAUAUGGCACCUUAUUGGUGCCAGAAGGCAUGUCUCUUGACAUGAGGAUCACCCAUGUAAUAAAUUGGAGG”, the “apparent Kd” value runs as follows: under setting [3], 1150 nM; under setting [4], 109 nM.

“UUUGCAACAUGAGGAUCACCCAUGUAGGAUAUCGCUAUUGUAAUCAUGAAACAUGAUUACAAUAGCGAGAAGGACAUAUGCUUU”: the “apparent Kd” value runs as follows: under setting [1], 20.1 nM; under setting [2], 18.3 nM.

Turning to “AGUUUUGUACAUGAGGAUCACCCAUGUUAAUAUGUGGUAGUCAGAAGGCAUUGUUAGUGUUUAUAUGAGGAUAUGAUUAUUCAG”, the “apparent Kd” value under setting [3] stood at 41.1 nM and the “apparent Kd” value under setting [4] is 16.4 nM.

For “AGCAUGUGAGGAUAUGCAGUUGACCGGUACGCCCAGUCAGGGCAGAAGGCACAUGAGGAUCACCCAUGUGAUAG”, the “apparent Kd” value by setting is: under setting [1], 44.7 nM; under setting [2], 122 nM.

For “CGAACUAAGUAGAAGGCAGUCUUAAAAUAGGACUGAGGAUAUACAUGAGGAUCACCCAUGUACUCCUUUAAUAAGUUUGAAAUA”, the “apparent Kd” value is, setting by setting: under setting [1], 5.31 nM; under setting [2], 5.38 nM.

Take “GGUUGGCGAGGAUAUACAUGAGGAUCACCCAUGUGGUCCUGUGGCUGAAAAAACCUUUGUAGAAGGCGCGGGUC”: the “apparent Kd” value amounted to 197 nM under setting [1] and 262 nM under setting [2].

Consider “GAGGAACAUGAGGAUCACCCAUGUGAGGAUAUGCAUAGUGAGGUAGUAGAAGUUGAAUGCAGAAGGUACACUGA”, for which the “apparent Kd” value is, setting by setting: under setting [1], 42.2 nM; under setting [2], 32.2 nM.

On to “UUAAUUCUGAUUCUUGAAAUACAUGAGGAUCACCCAUGUUCACAGGAUAUUGAUUAUGGUAGUAACAAGAAGGGUGUAUCAUAU”, for which the “apparent Kd” value under setting [1] turned out to be 66 nM and the “apparent Kd” value under setting [2] came out at 113 nM.

For the sequence “AGAUGACAAAGUCAUCUCGCGCUGACAUGAGGAUCACCCAUGUAGGAUAUAUUACUCAAAGAGUAAUAGAAGGACAUGUGUCUU”, the “apparent Kd” value reads like this: under setting [1], 29.9 nM; under setting [2], 72.2 nM.

“AUUGUUAAGGUAGGAUAUAGUAAAAUGAUUUAAUUAGAAGGAUCUCACAUGAGGAUCACCCAUGUAAGAGGAUUACCCAUGUAU”: the “apparent Kd” value by setting is: under setting [1], 14.5 nM; under setting [2], 13.2 nM.

Regarding “CGAUAAAGCUGAGGAUAUGAGAAUAGAAAGAAAUCAGAAGGCAGACAUGAGGAUCACCCAUGUGAGUUCUCGAGAUUAGAUAUU”, the “apparent Kd” value by setting is: under setting [1], 25.2 nM; under setting [2], 60.6 nM.

Regarding “GCGCUACAUGAGGAUCACCCAUGUGCGAACGCACGAGGAUAUGCAUGGGCUAAUGCUGGUGCAGAAGGCGUGGCGC”, the “apparent Kd” value under setting [3] stood at 31.8 nM and the “apparent Kd” value under setting [4] came out at 22.6 nM.

As to “CUAUUGUGAGGAUAUCAGUAGUAAUACAAUAGUAUUACUACUGAGAAGGCACAUGAGGAUCACCCAUGUUCCUU”, the “apparent Kd” value is, setting by setting: under setting [1], 14.1 nM; under setting [2], 32.8 nM.

With “AUUUAAUUUAAUAAGAUCACAUGAGGAUCACCCAUGUAUAUAUAGGAUAUCAGCUCGAAUAGAGCUGAGAAGGAUAUAUACAUG”, the “apparent Kd” value under setting [1] is 47.4 nM and the “apparent Kd” value under setting [2] was 41 nM.

For “GUGGCCUAGGCACAGGAUAUGUUGCUCGUAACAUGAGGAUCACCCAUGUGCCUAUGAGAUUUAAUGCAGAAGGGUGCACGCCACG”, the “apparent Kd” value runs as follows: under setting [3], 173 nM; under setting [4], 17.1 nM.

Take “AAAACAUGAGGAUCACCCAUGUAAAGAUCGGUUAAUAGAGGUGAGGAUAUACGAAGUUAAAGCUGGUAGAAGGCACUGGGUACA”: the “apparent Kd” value by setting is: under setting [3], 78.5 nM; under setting [4], 51.3 nM.

For the sequence “UUCAUCAAUGAAGGAUAUCUAUAUCCAACAUGAGGAUCACCCAUGUUGAGGAUCACCUAUGUAAAGGAGAAGGUUAAUAUAACU”, the “apparent Kd” value came to 6.83 nM under setting [3] and 6.32 nM under setting [4].

Take “ACCCUGUCAGGAUAUCCUGCUGUGCGGCCUCUGUAUUCAAGGGAGAAGGGACAUGAGGAUCACCCAUGUAUGAG”: the “apparent Kd” value runs as follows: under setting [1], 40.6 nM; under setting [2], 47.5 nM.

“CAGUACUGAGGAUAUACAUGAGGAUCACCCAUGUGCUUCAGCUAGGAUACUAGCAUUAGUAGAAGGCAGUACUG”: the “apparent Kd” value came to 10.9 nM under setting [1] and 64.1 nM under setting [2].

For the sequence “CCAGGCUGUGUGAGGAUAUGCUGGUCCUUGGAUCAGCAGAAGGCACAUGAGGAUCACCCAUGUGAAUAGCUUGG”, the “apparent Kd” value under setting [1] turned out to be 16.9 nM and the “apparent Kd” value under setting [2] was determined as 30 nM.

For the sequence “AAACACGGACAUGAGGAUCACCCAUGUGGCGAAAGCCUUGGGAGAAGGAUUAAUGCAAAGCAUAAAUAGGAUAUUCAUACCGUG”, the “apparent Kd” value was determined as 1270 nM under setting [3] and 243 nM under setting [4].

For “AUCAUGUAAGGAUAUGACUACAUAAAAAAAAAAAAAUGUAGUCAGAAGGUACAUGAGGAUCACCCAUGUACAAA”, the “apparent Kd” value reads like this: under setting [1], 22.2 nM; under setting [2], 23.7 nM.

Regarding “UGAUCGGAGACAGGAUAUGUGACUGCAUAGUGCACAGAAGGGUCUACAUGAGGAUCACCCAUGUCACCGAACAUCAAACAACAA”, the “apparent Kd” value under setting [3] turned out to be 433 nM and the “apparent Kd” value under setting [4] amounted to 41.9 nM.

For “AAUCUUUUUAUGGGAUUACAAUAUGAGGAUAUCAUUCAUUUAUACAUGAGGAUCACCCAUGUUACUGAGAAGGCAUAUAUAAUA”, the “apparent Kd” value under setting [4] stood at 11 nM.

Take “GCCAUCGCGUGAGGAUAUGCUCCGGUUUCCGGAGCAGAAGGCAUGUCAUUAGACAUGAGGAUCACCCAUGUAGUUAAGAUGGCA”: the “apparent Kd” value runs as follows: under setting [3], 562 nM; under setting [4], 18.2 nM.

“CAGUACUGAGGAUAUACAUGAGGAUCACCCAUGUGCCUAAGCUAGGAUACUAGCAUUAGUAGAAGGCAGUACUG”: the “apparent Kd” value was 12.8 nM under setting [1] and 24.8 nM under setting [2].

Consider “UGUAACCGAGGAUAUACAUGAGGAUCACCCAUGUAAUGUAGUAUAGUGUGUGUGAGGUGUAGAAGGUGGGAUGU”, for which the “apparent Kd” value reads like this: under setting [1], 93.4 nM; under setting [2], 97.2 nM.

As to “UUGAAUUAAAAGGAUAUGGGAGUCGAUAGACACCCAGAAGGUUUAACAUGAGGAUCACCCAUGUGUCCUAUCAA”, the “apparent Kd” value under setting [1] was determined as 23.1 nM and the “apparent Kd” value under setting [2] stood at 31.4 nM.

Take “CAACGUACCAGAGGAUAUGAUUGUGGGUAAAGAGCGCUCAGGUGGCUACAUGAGGAUCACCCAUGUCAGAAGGCUGGAGUUCAA”: the “apparent Kd” value is, setting by setting: under setting [1], 114 nM; under setting [2], 59.6 nM.

With “AAUGGCAUAGAGAAGGCGCCGCAGCUCUUCCUCCCAUCCCAACGACAUGAGGAUCACCCAUGUAGCGAGGAUAUCUAUACCGUC”, the “apparent Kd” value turned out to be 7.08 nM under setting [1] and 12.5 nM under setting [2].

Take “GGUACCAUCACAGGAUAUGCUUUCCAUUGGGAAGCAGAAGGGUGUAACAUGAGGAUCACCCAUGUGGUGCCAGGGCGUGAGCCU”: the “apparent Kd” value came to 217 nM under setting [3] and 15.2 nM under setting [4].

On to “CAGUACUGAGGAUAUACAUGAGGAUCACCCAUGUGUUCCAGCUAGGAAACUAGCGAAAGUAGAAGGCAGUACUG”, for which the “apparent Kd” value is, setting by setting: under setting [1], 23.3 nM; under setting [2], 551 nM.

Turning to “AAUAAACUCACAGGAUAUAGCCGAGGUCGCGUGAACUUACAGGCGACGAGGCUAGAAGGGUGACCACAUGAGGAUCACCCAUGU”, the “apparent Kd” value under setting [3] amounted to 985 nM and the “apparent Kd” value under setting [4] is 106 nM.

As to “CCAGCAACAUGAGGAUCACCCAUGUAGGAUAUCGCUAUUGUAAUCAUGAAACAUGAUUACAAUAGCGAGAAGGACAUAUGCUCC”, the “apparent Kd” value runs as follows: under setting [1], 7.53 nM; under setting [2], 10.2 nM.

Regarding “UUAAUUAAUUAAUUGCAGAUUACAUGAGGAUCACCCAUGUAUAAGGAUAUCGUCAGGAAUACUGACGAGAAGGUAUACAACUGC”, the “apparent Kd” value runs as follows: under setting [1], 20.3 nM; under setting [2], 25.4 nM.

Take “UACUACGCAGGAUAUACAUGAGGAUCACCCAUGUGUCUGCGAUAGGCACGUGAAAUCCGUAGAAGGGUGUAGAU”: the “apparent Kd” value under setting [1] was determined as 42 nM and the “apparent Kd” value under setting [2] is 109 nM.

For the sequence “AAUAUGUGAGGAUAUAUCCACCGCGUAGGCUCGCGGUGACAAUAGAAGGUACAUGAGGAUCACCCAUGUAGGGA”, the “apparent Kd” value under setting [1] is 67.7 nM and the “apparent Kd” value under setting [2] amounted to 36.9 nM.

As to “GGCGAACGGGCUAACAUGAGGAUCACCCAUGUGGACUCAUGGUAGGAUAUGCUGUACAAAGUACAGCAGAAGGGCCGGUGAGCC”, the “apparent Kd” value is, setting by setting: under setting [3], 142 nM; under setting [4], 445 nM.

One may read the apparent Kd as the concentration giving half-maximal binding under the conditions of the assay.
